# Assay results: ChEMBL document CHEMBL4414560, “Goniolanceolatins A-H, Cytotoxic Bis-styryllactones from Goniothalamus lanceolatus” (J Nat Prod, 2019)
# Experiments:
# NCI-H23 = experiment: Cytotoxicity against human NCI-H23 cells assessed as reduction in cell viability incubated fpr 72 hrs by celltiter-glo luminescent cell viability assay; type: functional, cell-based; conditions: NCI-H23, 72 h
# Summary of the method: (§1)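 Lung cancer lines received as gifts from the National Cancer Institute, Selangor, Malaysia, incubated at 37 °C, 5% CO2. Cells plated for 24 h, then drug-exposed for 72 h. Luminescent CellTiter-Glo viability read-out. IC50 is the concentration killing 50% of cells, reported as mean ± S.D. from at least three independent experiments. Cisplatin-treated cells used for validation.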
# Caco-2 = experiment: Cytotoxicity against human Caco2 cells assessed as reduction in cell viability incubated fpr 72 hrs by celltiter-glo luminescent cell viability assay; type: functional, cell-based; conditions: Caco-2, 72 h
# Summary of the method: (§2)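 Cell lines from ATCC, grown in RPMI-1640 with 10% FBS, 100 IU/mL penicillin and 100 μg/mL streptomycin at 37 °C, 5% CO2. Seeded for 24 h, then exposed to compound for 72 h. Viability read by CellTiter-Glo luminescence. IC50 is the concentration killing 50% of cells, reported as mean ± S.D. of at least three independent experiments. Cisplatin-treated cells served for validation.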
# NCI-H1299 = experiment: Cytotoxicity against human NCI-H1299 cells assessed as reduction in cell viability incubated fpr 72 hrs by celltiter-glo luminescent cell viability assay; type: functional, cell-based; conditions: NCI-H1299, 72 h; summary of the method: as §1
# HCC 2998 = experiment: Cytotoxicity against human HCC2998 cells assessed as reduction in cell viability incubated fpr 72 hrs by celltiter-glo luminescent cell viability assay; type: functional, cell-based; conditions: HCC 2998, 72 h; summary of the method: as §2
# CCD-841CoN = experiment: Cytotoxicity against human CCD-841-CoN cells assessed as reduction in cell viability incubated fpr 72 hrs by celltiter-glo luminescent cell viability assay; type: cell-based
# Summary of the method: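 Noncancerous colorectal CCD 841 CoN cells kept in DMEM with 20% FBS, 100 IU/mL penicillin and 100 μg/mL streptomycin at 37 °C, 5% CO2. Plated 24 h, then treated 72 h. Viability by CellTiter-Glo luminescence. IC50 is the 50%-kill concentration, given as mean ± S.D. from at least three independent experiments. Cisplatin used for validation.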
# SW48 = experiment: Cytotoxicity against human SW48 cells assessed as reduction in cell viability incubated fpr 72 hrs by celltiter-glo luminescent cell viability assay; type: functional, cell-based; conditions: SW48, 72 h; summary of the method: as §2
# MRC5 = experiment: Cytotoxicity against human MRC5 cells assessed as reduction in cell viability incubated fpr 72 hrs by celltiter-glo luminescent cell viability assay; type: cell-based; conditions: MRC5, 72 h; summary of the method: as §2
# A549 = experiment: Cytotoxicity against human A549 cells assessed as reduction in cell viability incubated fpr 72 hrs by celltiter-glo luminescent cell viability assay; type: functional, cell-based; conditions: A549, 72 h; summary of the method: as §2
# Calu-1 = experiment: Cytotoxicity against human Calu1 cells assessed as reduction in cell viability incubated fpr 72 hrs by celltiter-glo luminescent cell viability assay; type: functional, cell-based; conditions: Calu-1, 72 h; summary of the method: as §2
# HCT-116 = experiment: Cytotoxicity against human HCT116 cells assessed as reduction in cell viability incubated fpr 72 hrs by celltiter-glo luminescent cell viability assay; type: functional, cell-based; conditions: HCT-116, 72 h; summary of the method: as §2
Compound,IC50 (NCI-H23),IC50 (Caco-2),IC50 (NCI-H1299),IC50 (HCC 2998),IC50 (CCD-841CoN),IC50 (SW48),IC50 (MRC5),IC50 (A549),IC50 (Calu-1),IC50 (HCT-116)
CC(=O)O[C@@H](c1ccccc1)[C@@H](O[C@@H]1[C@@H]2C[C@@H](CC(=O)O2)O[C@H]1c1ccccc1)[C@@H]1CC=CC(=O)O1,9.3 µM,> 10 µM,> 10 µM,> 10 µM,> 100 µM,> 10 µM,> 100 µM,> 10 µM,> 10 µM,9.5 µM
CC(=O)O[C@@H]([C@@H]1CC=CC(=O)O1)[C@H](O[C@@H](c1ccccc1)[C@@H](O)[C@@H]1CC=CC(=O)O1)c1ccccc1,2.6 µM,7 µM,4.6 µM,> 10 µM,> 100 µM,4.1 µM,> 100 µM,6.4 µM,2.2 µM,4.1 µM
O=C1C=CC[C@@H]([C@H](O)[C@H](O[C@@H](c2ccccc2)[C@@H](O)[C@@H]2CC=CC(=O)O2)c2ccccc2)O1,3.2 µM,> 10 µM,7.1 µM,2.9 µM,> 100 µM,4.1 µM,> 100 µM,7.8 µM,5.4 µM,5.9 µM
O=C1C=CC[C@@H]([C@H](O)[C@@H](O[C@H]([C@@H]2CC=CC(=O)O2)[C@@H](O)c2ccccc2)c2ccccc2)O1,5.2 µM,> 10 µM,9.5 µM,> 10 µM,> 100 µM,5.5 µM,> 100 µM,> 10 µM,7.5 µM,8 µM
